Measurements collected from several papers.
Compare with care: the assays were run in different laboratories.
CDK9: Cyclin-dependent kinase 9 (CDK9, Homo sapiens, UniProt P50750)
CDK9 with cyclin T1: Cyclin-dependent kinase 9, with cyclin T1 (CDK9, Homo sapiens, UniProt P50750)

Compound | target | read-out | mode | method | tested at | endpoint | value
Cc1nn(C)cc1-c1nc2c(N3CCN(Cc4ccc(Cl)cc4)CC3)c(Cl)cnc2[nH]1 | CDK9 | binding |  | competition with immobilised ligand | 1 µM | remaining binding | 100%
Nc1ncc(-c2nc(N3CCOCC3)nc(N3CCOCC3)n2)c(C(F)F)n1 | CDK9 | binding |  | competition with immobilised ligand | 10 µM | remaining binding | 99%
Cn1cncc1[C@](O)(COc1ccc(C#N)cc1-c1ccc(OC(F)(F)F)cc1)c1ccc(C#N)cc1 | CDK9 | cell-free assay |  | competition with immobilised ligand | 1 µM | remaining binding | 100%
O=c1[nH]c2ccccc2n1C1CCN(Cc2ccc(-c3[nH]c4cc5ncnc5cc4nc3-c3ccccc3)cc2)CC1 | Cyclin-dependent kinase 9, with cyclin K (CDK9, Homo sapiens, UniProt P50750) | cell-free assay |  |  | 0.5 µM | remaining signal | 108%
COc1ncccc1-c1cnn2ccc(N3CCN(C(=O)OC(C)C)CC3)nc12 | CDK9 | binding |  | competition with immobilised ligand | 1 µM | remaining binding | 93%
Cn1cc(-c2cccc(N3CCc4c(sc5c4CC(C)(C)C5)C3=O)c2CO)cc(Nc2ccncn2)c1=O | CDK9 with cyclin T1 | enzyme activity | inhibitor |  | 1 µM | inhibition | 11%
N#CC1(c2ccccn2)CCN(Cc2cc(C(=O)O)c(=O)n3ccccc23)CC1 | CDK9 | cell-free assay |  | competition with immobilised ligand | 1 µM | remaining binding | 99%
C#Cc1n[nH]c2c(-c3cn(C(C)c4ccccn4)c(=O)[nH]c3=O)cc(F)cc12 (centres unmarked) | CDK9 with cyclin T1 | enzyme activity | inhibitor |  | 1 µM | inhibition | 20.9%
